Columns and labels:
CCRF-CEM [1] = experiment: Intracellular concentration of metabolites (ABCMP) from 6-8 hrs in CEM cells after incubation with the compound (10 uM); type: functional, cell-based; settings: Homo sapiens
Procedure, shortened: (§1)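 CEM T4 lymphocytes seeded at (2-4) × 10⁵ cells/mL in RPMI-1640 with 10% fetal calf serum, 2 mM L-glutamine, 0.075% NaHCO₃. They were exposed 24 h to 10 µM [³H]abacavir or 1.1 µM ³H-ProTide (5 µCi/5 mL), washed twice in cold medium, and extracted with cold methanol/water 60:40. Metabolites were separated by SAX HPLC, (NH₄)H₂PO₄ pH 5.0 gradient 0.005-0.30 M, with fractions by retention time in min. Results are pmol/10⁹ cells.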

[2] = tested on: Human immunodeficiency virus 2; experiment: Effective concentration against human immunodeficiency virus type 2 (ROD) in CEM cells; type: functional, organism-based; settings: Human immunodeficiency virus 2, CCRF-CEM
Procedure, shortened: (§2)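 HIV-1- and HIV-2-induced cytopathicity in CEM cell cultures, scored at day 4 by microscopic examination of virus-induced giant cell formation; EC50 = concentration inhibiting cytopathicity by 50%.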

Hepatitis B virus = experiment: Effective concentration against hepatitis B virus in Hep G2.2.15 cells; type: functional, organism-based; settings: HepG2 2.2.15
Procedure, shortened: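 Anti-HBV activity assayed in HepG2 2.2.15 human hepatoma cells, which constitutively produce HBV; EC50 = 50% effective concentration.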

Human alphaherpesvirus 1 [3] = experiment: Effective concentration against thymidine kinase competent herpes simplex virus (HSV-1) in […]; type: functional, organism-based
Procedure, shortened: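 Confluent HEL cell cultures inoculated with 100 CCID50 of HSV-1 (KOS), HSV-2 (G) or HSV-1 TK- (B2006, VMW-1837); after 1 h adsorption, residual virus removed and cells incubated with varying compound concentrations; cytopathicity recorded once complete in virus controls; EC50 = concentration inhibiting HSV-induced cytopathicity by 50%.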

CCRF-CEM [4] = experiment: Intracellular concentration of metabolites (CBVTP) from 35-38 hrs in CEM cells after incubation with the compound (10 uM); type: functional, cell-based; settings: Homo sapiens; procedure, shortened: as §1
CCRF-CEM [5] = experiment: Intracellular concentration of metabolites (CBVDP) from 19-21 hrs in CEM cells after incubation with the compound (10 uM); type: functional, cell-based; settings: Homo sapiens; procedure, shortened: as §1
CCRF-CEM [6] = experiment: Cytostatic concentration required to inhibit CEM cell proliferation; type: functional; settings: Homo sapiens
CCRF-CEM [7] = experiment: Intracellular concentration of metabolites (CBVMP +alaninyl-ABCMP) from 11-13 hrs in CEM cells after incubation with the compound (10 uM); type: functional, cell-based; settings: Homo sapiens; procedure, shortened: as §1
[8] = tested on: Human immunodeficiency virus 1; experiment: Effective concentration against human immunodeficiency virus type 1 in PBL cells; type: functional, organism-based; settings: Human immunodeficiency virus 1, PBL
Human alphaherpesvirus 1 [9] = experiment: Effective concentration against thymidine kinase deficient herpes simplex virus (HSV-1) in VMW-1837 strain; settings: Human alphaherpesvirus 1, VMW-1837
HEL = experiment: Cytostatic concentration required to inhibit HEL cell proliferation; type: functional; settings: Homo sapiens
Procedure, shortened: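 HEL cell proliferation measured in presence of compound; CC50 = 50% cytostatic concentration inhibiting HEL cell proliferation by 50%.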

[10] = Terminal elimination half-life in monkey after intravenous dosage; NA=not applicable; type: ADME, organism-based; settings: cercopithecidae, in vivo
Procedure, shortened: (§3)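 Female cynomolgus monkeys (three, 2.0-3.2 kg) received the succinate salt at 11.5 mg/kg (17.3 µmol/kg), 2.3 mg/mL in 10% DMSO/90% saline, 5 mL/kg, iv on day 1 and orally on day 8 (1-week washout); fasted overnight to ~4 h postdose. Serial plasma to 24 h, acetonitrile deproteination, LC/MS/MS of prodrug, alaninyl-ABC-MP, ABC-MP, ABC, CBV; noncompartmental analysis.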

[11] = Time of maximum concentration was observed in monkey after oral dosage; type: ADME, organism-based; settings: cercopithecidae, in vivo; procedure, shortened: as §3
Human alphaherpesvirus 1 [12] = experiment: Effective concentration against thymidine kinase deficient herpes simplex virus (HSV-1) in B2006 strain; settings: Human alphaherpesvirus 1, B2006
Human alphaherpesvirus 2 = experiment: Effective concentration against thymidine kinase competent herpes simplex virus (HSV-2) in […]
[13] = Area under the plasma concentration-time curve in monkey after intravenous dosage; type: ADME; settings: cercopithecidae; procedure, shortened: as §3
[14] = tested on: Human immunodeficiency virus 1; experiment: Ratio of CC50 to that of EC50 against human immunodeficiency virus type 1 in CEM cells; type: functional, CCRF-CEM
[15] = tested on: Human immunodeficiency virus 1; experiment: Effective concentration against human immunodeficiency virus type 1 in CEM cells; type: functional, organism-based; settings: Human immunodeficiency virus 1, CCRF-CEM; procedure, shortened: as §2
CCRF-CEM [16] = experiment: Intracellular concentration of metabolites (ABC + proABC + CBV) from 2-3 hrs in CEM cells after incubation with the compound (10 uM); type: functional, cell-based; settings: Homo sapiens; procedure, shortened: as §1
[17] = tested on: Moloney murine sarcoma virus; experiment: Effective concentration against murine moloney sarcoma virus in C3H/3T3 cells; type: functional, organism-based
[18] = tested on: Human immunodeficiency virus 2; experiment: Ratio of CC50 to that of EC50 against human immunodeficiency virus type 2 in CEM cells; type: functional, CCRF-CEM
HepG2 = experiment: Cytostatic concentration required to inhibit Hep G2.2.15 cell proliferation; type: functional, Homo sapiens; settings: Homo sapiens, HepG2
Procedure, shortened: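 Growth inhibition of HepG2 2.2.15 human hepatoma cells (constitutively HBV-producing) measured; CC50 = 50% cytostatic concentration.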

C3H/3T3 = experiment: Cytostatic concentration required to inhibit C3H/3T3 cell proliferation; type: functional; settings: Mus musculus
[19] = Apparent half life value in monkey after oral dosage; type: ADME, organism-based; settings: cercopithecidae, in vivo, read-out: T1/2 app (converted); procedure, shortened: as §3
[20] = Total plasma clearance in monkey after administration of intravenous dosage; (n=3); type: ADME, organism-based; settings: cercopithecidae; procedure, shortened: as §3
[21] = Terminal elimination half-life in monkey after administration of intravenous dosage; type: ADME, organism-based; settings: cercopithecidae, in vivo; procedure, shortened: as §3
[22] = Area under the plasma concentration-time curve in monkey after administration of intravenous dosage; type: ADME; settings: cercopithecidae; procedure, shortened: as §3
[23] = Oral bioavailability in monkey after oral dosage; type: ADME, organism-based; settings: cercopithecidae, in vivo; procedure, shortened: as §3
[24] = Area under the plasma concentration-time curve in monkey after peroral dosage; type: ADME; settings: cercopithecidae, po; procedure, shortened: as §3

Structure (SMILES): Nc1nc(NC2CC2)c2ncn([C@H]3C=C[C@@H](COP(=O)(O)O)C3)c2n1
- Concentration (pmol/10E9 cells) (CCRF-CEM [1]): 280
- EC50 [2]: 0.09 µM
- EC50 (Hepatitis B virus): 0.55 µM
- EC50 (Human alphaherpesvirus 1 [3]): 20 µM
- Concentration (pmol/10E9 cells) (CCRF-CEM [4]): 3020
- Concentration (pmol/10E9 cells) (CCRF-CEM [5]): 3490
- CC50 (CCRF-CEM [6]): 13 µM
- Concentration (pmol/10E9 cells) (CCRF-CEM [7]): 12400
- EC50 [8]: 0.008 µM
- EC50 (Human alphaherpesvirus 1 [9]): 20 µM
- CC50 (HEL): 110 µM
- T1/2 [10]: Not Active
- Tmax [11]: 78 min
- EC50 (Human alphaherpesvirus 1 [12]): 20 µM
- EC50 (Human alphaherpesvirus 2): 20 µM
- AUC [13]: 0.4 µM·h
- SI [14]: 190
- EC50 [15]: 0.07 µM
- Concentration (pmol/10E9 cells) (CCRF-CEM [16]): 5000
- EC50 [17]: 1.6 µM
- SI [18]: 150
- CC50 (HepG2): 17 µM
- CC50 (C3H/3T3): > 4 µM

Structure (SMILES): CCOC(=O)[C@H](C)NP(=O)(OC[C@@H]1C=C[C@H](n2cnc3c(NC4CC4)nc(N)nc32)C1)Oc1ccccc1 (stereo not given in full)
- Tmax [11]: 48 min
- half-life [19]: 24 min
- clearance [20]: 113 mL/min/kg
- half-life [21]: 6.6 min
- AUC [22]: 2.7 µM·h
- bioavailability [23]: 22%
- AUC [24]: 0.7 µM·h
